The record followed here is ChEMBL document CHEMBL1122756, “Synthesis of (E)-5-(3,3,3-trifluoro-1-propenyl)-2'-deoxyuridine and related analogues: potent and unusually selective antiviral activity of (E)-5-(3,3,3-trifluoro-1-propenyl)-2'-deoxyuridine against herpes simplex virus type 1” (1984).

The structures appear in SMILES notation. Values after ≈ are worked out from the molar mass of the structure shown.

One assay concerns Human alphaherpesvirus 2. The assay can be described thus: Compound was evaluated for antiviral activity against HSV-2(strain G). The assay is classed as functional. Summed up:
(§1)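 Herpes stocks grown in primary rabbit kidney (PRK) cells. Confluent PRK cultures were inoculated at 0.03 pfu/cell, and the compound's effect on virus multiplication was measured. The readout is ID99, the concentration that cuts viral yield by 99%.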

Assay [1] deals with Human alphaherpesvirus 1. The experiment in a line: Compound was evaluated for antiviral activity against HSV-1(strain KOS). The assay is classed as functional. A digest of the protocol: as §1
The species named for assay [2] is Oryctolagus cuniculus. The experiment in a line: Concentration of compound required to inhibit [methyl-3H]dThd incorporation into host cell DNA by 50% in primary rabbit kidney cell cultures. The assay is classed as functional. The following applies: read-out: ID50 (the source's name). Summed up:
(§2)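 Uptake of radiolabel into DNA was measured in PRK cultures. Input per 10^5 cells was 6 pmol (0.25 µCi) of [1',2'-3H]dUrd for the dUrd line, or 10 pmol (0.38 µCi) of [methyl-3H]dThd for the dThd line. The value is the concentration giving 50% inhibition of incorporation.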

Assay [3] relates to Vaccinia virus. The experiment in a line: Compound was evaluated for its antiviral activity against vaccinia. The assay is classed as functional, Orthopoxvirus vaccinia.
The test system of assay [4] is Human alphaherpesvirus 1. The experiment in a line: Compound was evaluated for antiviral activity against HSV-1(TK-, strain B2006). The assay is classed as functional. Summed up:
as §1

The species named for assay [5] is Oryctolagus cuniculus. The experiment in a line: Concentration of compound required to inhibit [1',2'-3H]dUrd incorporation into host cell DNA by 50% in primary rabbit kidney cell cultures. The following applies: read-out: ID50 (the source's name). The assay is classed as functional. A digest of the protocol: as §2
Assay [6] has as its system Vaccinia virus. The assay can be described thus: Compound was evaluated for antiviral activity against vaccinia. The assay is classed as functional, Orthopoxvirus vaccinia.

In the case of `O=c1[nH]c(=O)n([C@H]2C[C@H](O)[C@@H](CO)O2)cc1/C=C/Br` [BRIVUDINE], the ID99 in the assay with Human alphaherpesvirus 2 is 3 µg/mL; with Human alphaherpesvirus 1 [1], 0.008 µg/mL; in the assay with Vaccinia virus [3] it was 22 µg/mL; in the assay on Human alphaherpesvirus 1 [4], over 100 µg/mL. The IC50 was 70 µg/mL (≈ 210 µM) in the assay filed under Oryctolagus cuniculus [2] and 20 µg/mL (≈ 60 µM) in the assay filed under Oryctolagus cuniculus [5].

Regarding `O=c1[nH]c(=O)n([C@H]2C[C@H](O)[C@@H](CO)O2)cc1I` [IDOXURIDINE], the ID99 with Vaccinia virus [6] is 0.25 µg/mL; in the assay on Human alphaherpesvirus 2 it was 0.8 µg/mL; in the assay on Human alphaherpesvirus 1 [1], 0.1 µg/mL; with Human alphaherpesvirus 1 [4], over 100 µg/mL. Besides, the values for the IC50 in the assay filed under Oryctolagus cuniculus [2] and in the assay listed under Oryctolagus cuniculus [5] were 1 µg/mL (≈ 2.82 µM) and 0.25 µg/mL (≈ 0.706 µM), respectively.

As for `O=c1[nH]c(=O)n([C@H]2C[C@H](O)[C@@H](CO)O2)cc1/C=C/C(F)(F)F`, the ID99 was over 100 µg/mL with Vaccinia virus [6], 100 µg/mL with Human alphaherpesvirus 2, 0.03 µg/mL with Human alphaherpesvirus 1 [1] and over 100 µg/mL in the assay on Human alphaherpesvirus 1 [4]. The IC50 in the assay filed under Oryctolagus cuniculus [2] is 300 µg/mL (≈ 931 µM); in the assay filed under Oryctolagus cuniculus [5], 150 µg/mL (≈ 465 µM).

Turning to `O=c1[nH]c(=O)n([C@H]2C[C@H](O)[C@@H](CO)O2)cc1C(F)(F)F` [TRIFLURIDINE], the ID99 in the assay on Vaccinia virus [6] worked out at 0.12 µg/mL; in the assay with Human alphaherpesvirus 2, 1.2 µg/mL; in the assay with Human alphaherpesvirus 1 [1], 0.7 µg/mL; in the assay on Human alphaherpesvirus 1 [4] it was 0.4 µg/mL. Also, the values for the IC50 in the assay filed under Oryctolagus cuniculus [2] and in the assay listed under Oryctolagus cuniculus [5] were 20 µg/mL (≈ 67.5 µM) and 0.01 µg/mL (≈ 0.0338 µM), respectively.

As to `C/C=C/c1cn([C@H]2C[C@H](O)[C@@H](CO)O2)c(=O)[nH]c1=O`, the ID99 in the assay with Vaccinia virus [6] is over 100 µg/mL; with Human alphaherpesvirus 2, 18 µg/mL; with Human alphaherpesvirus 1 [1], 0.15 µg/mL; in the assay on Human alphaherpesvirus 1 [4] it was over 100 µg/mL. In addition, the IC50 in the assay listed under Oryctolagus cuniculus [2] stood at 25 µg/mL (≈ 93.2 µM); in the assay listed under Oryctolagus cuniculus [5], 40 µg/mL (≈ 149 µM).
